Compound activity (PubChem)
An excerpt weighted towards active compounds, which were near 1.6% of everything screened.
ATG4B inh: ATG4B (human) cysteine protease inhibition; AID 504462; inhibition, % at 8.33 µM; Q9Y4P1; ATG4B cleavage of LC3-PLA2, NBD-HPC fluorescence, 1 h; 340,000 tested, 0.51% active; in the data active = inhibition above about 40%
PKA-R2B act: activates the human PKA-R2B holoenzyme complex; PKA-R2B holoenzyme dissociation, Cy5-IP20 fluorescence polarization; R2B truncated from residue 108, S112A mutant; 0% DMSO only, 100% 113 µM cGMP; P22694+P31323; 340,000 tested, 0.079% active; activation, % at 11.4 µM;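 active = activation above a cutoff set at the mean over all compounds plus 3 SD, cut at about 18% in these data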;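 note: higher means more holoenzyme dissociation and a rise in polarization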
Target sequence (P31323 whole entry, looked up, other chains not shown, the tested form may be a part): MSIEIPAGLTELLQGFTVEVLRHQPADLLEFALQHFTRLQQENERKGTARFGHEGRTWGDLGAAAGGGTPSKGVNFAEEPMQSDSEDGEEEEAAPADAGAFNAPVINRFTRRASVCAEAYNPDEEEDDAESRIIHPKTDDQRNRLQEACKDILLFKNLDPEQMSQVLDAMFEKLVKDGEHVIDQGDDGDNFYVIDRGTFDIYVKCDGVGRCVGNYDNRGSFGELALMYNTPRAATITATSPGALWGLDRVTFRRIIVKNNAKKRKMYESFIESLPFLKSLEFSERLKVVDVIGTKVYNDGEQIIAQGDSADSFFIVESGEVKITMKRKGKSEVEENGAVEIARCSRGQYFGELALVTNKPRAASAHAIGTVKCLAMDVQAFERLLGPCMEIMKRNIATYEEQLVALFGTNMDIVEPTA
PKA-R1A act: activators of PKA-R1A complex | P00514+P68181 | PKA-R1A dissociation, Cy5-IP20 fluorescence polarization; scaled: DMSO 0%, 113 µM cGMP 100% | activation, % at 11.4 µM | 340,000 tested, 0.083% active;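 active = percent activation above the mean of all tested compounds plus 3 SD, cut at about 19% in these data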;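 note: higher means more PKAc released from R1A so a rise in polarization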
HKDC1 inhibitor: blocks human hexokinase HKDC1 activity. recombinant HKDC1, G6PDH/diaphorase resazurin coupled fluorescence. inhibition, % at 20 µM. 340,000 tested, 0.16% active;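 active = inhibition above about 35% when tested at 20 µM, limit read from the data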;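 note: plate controls were DMSO wells with enzyme for no effect and DMSO wells lacking enzyme for full effect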
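test system = in-house recombinant HK5 (HKDC1) enzyme | amount = HKDC1 at 5 µg/mL | control set = DMSO-enzyme wells negative, buffer-substituted wells positive | compound = one dose of 20 µM, 1% DMSO | schedule = reaction time 90 min, room temperature, protected from light | technique = resorufin fluorescence at 613 nm | reagent = glucose with 1 mM ATP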
T cell HTS: T cell immune modulation candidate. 2C CD8+ T cell-vesicle binding, flow cytometry; hits give low values. 330,000 tested, 0.068% active. response (vesicle binding), % at 7 µM;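 active = response, share of CD8 T cells binding vesicles, and their 90th percentile fluorescence all below set limits, cut at about 80% in these data, passing the limit was not always enough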;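 note: values below 100% mean blocked vesicle binding to the CD8+ T cells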
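incubation = binding step 1.5 h, 37 °C, antibody labelling 20 min, ice | test system = 2C mouse CD8+ T cells | read-out basis = percent CD8+ FL2 mean versus row control | controls = Peptide-free naked vesicles (low) and QL9 vesicles with 0.7% DMSO vehicle (high) | detection = flow cytometry of vesicle-bound cells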
PfG6PD inh: PfG6PD (Plasmodium falciparum) enzyme inhibition. PfGluPho enzyme, NADPH resazurin-diaphorase fluorescence. inhibition, % at 20 µM. 350,000 tested, 0.78% active;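 active = inhibition reaching at least a set limit at 20 µM in the primary screen, cut at about 59% in these data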;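 note: 0% = DMSO wells with substrate and 100% = DMSO wells lacking glucose-6-phosphate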
R1A FP artifact: counter-screen for PKA-R1A activators: fluorescence polarization artifacts | 280 tested, 7% active | shares compounds with PKA-R1A act | activation, % at 11.4 µM | Cy5-IP20 peptide alone, fluorescence polarization artifact counterscreen;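 active = mean activation over triplicate runs exceeds the adjusted cutoff derived for the parent primary screen, cut at about 19% in these data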;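 note: no PKA protein present so any polarization rise reflects compound interference; 0% = tracer peptide mix alone and 100% = mix with added PKA catalytic subunit; higher means stronger polarization artifact and likely false positive in parent screen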
PKA-R1A confirm: PKA-R1A complex activation, confirmation; shares compounds with PKA-R1A act; Cy5-IP20 fluorescence polarization, PKA-R1A holoenzyme dissociation; activation, % at 11.4 µM; 280 tested, 9% active; AID 504800;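 active = mean activation over replicate wells exceeds the adjusted hit threshold taken from the earlier primary screen, cut at about 20% in these data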;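 note: 0% = holoenzyme mix with DMSO only and 100% = cGMP-activated control wells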
An asterisk follows results filed as active; i = inactive; . = no result shown.

SMILES	ATG4B inh	PKA-R2B act	PKA-R1A act	HKDC1 inhibitor	T cell HTS	PfG6PD inh	R1A FP artifact	PKA-R1A confirm
COc1ccc(S(=O)(=O)Nc2c(C)cccc2C)cc1-n1cnnn1	-15	4	19*	-5	221	10	7	6
Cc1nc2c(nc1C)C(=O)c1ccccc1C2=O	-1	-5	0	6	.	-116	.	.
Cc1cc(=O)oc2c3c(cc(OCC(=O)NCC4CCC(C(=O)O)CC4)c12)OC(C)(C)CC3 (stereo not drawn)	-12	5	7	2	597	20	.	.
Cc1nc(CCNS(=O)(=O)c2cccs2)cs1	-2	-5	20*	-5	518	-9	6	0
CCCCOc1ccc(C(=O)Nn2c(-c3cccs3)nc3ccccc3c2=O)cc1	-7	6	19*	12	i	-13	2	4
CN(CC(=O)Nc1cccc(S(=O)(=O)N(C)c2ccccc2)c1)Cc1cccs1	.	-2	0	.	.	15	.	.
O=C1NN(c2ccccc2)C(=O)/C1=C/c1ccc(-c2ccc(C(=O)O)cc2)o1	10	7	-6	4	159	1	.	.
COC(=O)c1c(C)cc(OC(C)=O)c(C)c1OC(C)=O	0	8	20*	-8	411	-18	4	4
CCOc1ccc2nc3sc(C(=O)N4CCN(C)CC4)c(N)c3cc2c1	-5	5	2	3	606	30	.	.
COc1cc(C2NC(=O)NC(c3ccccc3)=C2C(C)=O)ccc1OCC#N (stereo not drawn)	14	-7	5	3	280	-15	.	.
Cc1ccc(NC(=O)c2cc([N+](=O)[O-])ccc2N2CCOCC2)cc1C	-3	2	-6	-2	182	32	.	.
Cn1cnc(S(=O)(=O)Nc2ccccc2C(=O)NCC2CC2)c1	-1	-3	0	-5	162	-3	.	.
COc1ccccc1NC(=O)N(C)C[C@H]1Oc2ncc(C#CCN(C)C)cc2C(=O)N([C@H](C)CO)C[C@H]1C	.	-13	21*	.	.	-4	0	-1
O=S(=O)(c1ccc(Br)s1)N1CCN(CCc2ccccc2)CC1	-6	-9	19*	-3	i	-1	0	3
CC(=O)Nc1ccc(NS(=O)(=O)c2cn(C)c(=O)n(C)c2=O)cc1	-2	8	20*	-4	i	-9	3	-1
O=C1Nc2ccccc2Cc2ccccc21	.	-2	20*	.	.	3	2	3
C[C@@H]1NC(=O)c2cc([N+](=O)[O-])cc(I)c2OCC[C@@H](C(N)=O)NC(=O)[C@H](CCCCN)NC1=O	-1	1	-5	2	i	-6	.	.
CCOc1cc(CNC(=O)CN2C(=O)c3ccccc3S2(=O)=O)ccc1OC	-5	-6	19*	-4	422	0	-1	0
O=C(Cn1cnc2scc(-c3ccc(F)cc3)c2c1=O)NCC(c1ccco1)N1CCCC1 (stereo not drawn)	-6	11	2	-3	.	0	.	.
O=C(CN1C(=O)c2cccnc2C1=O)c1ccccc1	-10	10	20*	-3	530	-10	-1	-2
CC(=O)c1ccc(N2CCC(C)CC2)c(F)c1	2	12	20*	4	593	-22	-1	1
Cc1cccc(/C=N/n2c(-c3cc(-c4ccccc4)n[nH]3)n[nH]c2=S)c1	-9	4	19*	16	244	25	-3	-2
CC(NC(=O)C1CCCC1)C1CC2CCC1C2 (stereo not drawn)	-4	-3	20*	-4	183	-4	2	0
O=[N+]([O-])c1ccc2nc(C(O)C(O)c3nc4ccc([N+](=O)[O-])cc4[nH]3)[nH]c2c1 (stereo not drawn)	3	-9	-9	0	181	-20	.	.
Nc1cc(N)nc(SCc2cc(=O)oc3cc4c(cc23)CCC4)n1	-31	1	20*	5	210	10	-3	-1
O=C(CCl)N(c1ccccc1)c1c[nH]c2ccccc12	1	2	2	21	436	1	.	.
